Laboratory results: ChEMBL document CHEMBL2150922, “A sulfoximine-based inhibitor of human asparagine synthetase kills L-asparaginase-resistant leukemia cells” (Bioorg Med Chem, 2012)
The source made the active and inactive calls. The calls are words filed in the database; no cut-off is given here.

Legend:
MOLT-4 [1] = assay: Cytotoxicity against human ASNase-resistant MOLT4 cells assessed as cell viability at 0.06 mM after 48 hrs by MTS assay in absence of ASNase; assay type: functional, cell-based
How it was run: (§1)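 MOLT-4R cells grown in RPMI 1640 with 10% heat-inactivated FBS and penicillin-streptomycin at 37°C under 5% CO2. Cells were exposed to 10-1000 µM inhibitor, with or without 1 U/mL ASNase, for 48 h. Read-out was MTS at 490 nm, as titer relative to untreated cells at t=0; mean ± SD of triplicates.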

MOLT-4 [2] = assay: Cytotoxicity against human ASNase-sensitive MOLT4 cells assessed as cell viability at 130 uM after 48 hrs by MTS assay; assay type: functional, cell-based
How it was run: (§2)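 The ASNase-sensitive MOLT-4S line was kept in RPMI 1640 with 10% heat-inactivated FBS and penicillin-streptomycin at 37°C, 5% CO2. They were incubated 48 h with 10-1000 µM compound and no ASNase. Viability was measured by MTS (OD 490) relative to t=0 cell number; mean ± SD of triplicates.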

[3] = target: T1, Asparagine synthetase [glutamine-hydrolyzing] (Homo sapiens, UniProt P08243); assay: Inhibition of human recombinant ASNS expressed in Sf9 cells assessed as initial inhibition constant for glutamine dependent production of inorganic pyrophosphate by spectrophotometry analysis
T1 sequence (P08243 whole entry): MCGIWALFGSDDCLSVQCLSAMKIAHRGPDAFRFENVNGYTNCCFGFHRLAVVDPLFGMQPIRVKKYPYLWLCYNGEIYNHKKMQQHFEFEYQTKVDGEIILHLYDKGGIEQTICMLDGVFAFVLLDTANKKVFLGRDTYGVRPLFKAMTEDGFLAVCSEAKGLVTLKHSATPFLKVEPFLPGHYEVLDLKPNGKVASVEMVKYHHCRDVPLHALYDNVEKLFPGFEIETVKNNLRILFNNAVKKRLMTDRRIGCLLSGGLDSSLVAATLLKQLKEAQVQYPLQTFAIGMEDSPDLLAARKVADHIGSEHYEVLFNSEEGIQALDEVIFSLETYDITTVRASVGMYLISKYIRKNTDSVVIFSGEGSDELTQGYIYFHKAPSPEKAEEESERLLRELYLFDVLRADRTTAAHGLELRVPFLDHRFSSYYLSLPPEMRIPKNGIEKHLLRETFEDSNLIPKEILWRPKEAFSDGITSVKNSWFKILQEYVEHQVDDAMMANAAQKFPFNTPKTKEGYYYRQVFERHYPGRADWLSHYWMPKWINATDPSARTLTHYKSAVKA

[4] = target: T1, Asparagine synthetase [glutamine-hydrolyzing]; assay: Inhibition of human recombinant ASNS expressed in Sf9 cells assessed as assessed as initial inhibition constant for ammonia dependent production of inorganic pyrophosphate by spectrophotometry analysis
How it was run: (§3)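 PPi formation was coupled to NADH loss at 340 nm over 20 min. Progress curves at fixed inhibitor levels were fitted, and Ki was taken from k versus [I] with Ka 0.1 mM. Duplicates.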

MOLT-4 [5] = assay: Cytotoxicity against human ASNase-resistant MOLT4 cells assessed as cell viability at 250 uM after 48 hrs by MTS assay in presence of ASNase; assay type: functional, cell-based; how it was run: as §1
MOLT-4 [6] = assay: Cytotoxicity against human ASNase-resistant MOLT4 cells assessed as cell viability at 130 uM after 48 hrs by MTS assay in presence of ASNase; assay type: functional, cell-based; how it was run: as §1
MOLT-4 [7] = assay: Cytotoxicity against human ASNase-resistant MOLT4 cells assessed as cell viability after 48 hrs by MTS assay in absence of ASNase; assay type: functional, cell-based; how it was run: as §1
MOLT-4 [8] = assay: Cytotoxicity against human ASNase-resistant MOLT4 cells assessed as cell viability at 0.13 mM after 48 hrs by MTS assay in absence of ASNase; assay type: functional, cell-based; how it was run: as §1
MOLT-4 [9] = assay: Cytotoxicity against human ASNase-sensitive MOLT4 cells assessed as cell viability at 250 to 500 uM after 48 hrs by MTS assay; assay type: functional, cell-based; how it was run: as §2
[10] = target: T1, Asparagine synthetase [glutamine-hydrolyzing]; assay: Inhibition of human recombinant ASNS expressed in Sf9 cells assessed as overall inhibition constant for glutamine dependent production of inorganic pyrophosphate by spectrophotometry analysis
[11] = target: T1, Asparagine synthetase [glutamine-hydrolyzing]; assay: Inhibition of human recombinant ASNS expressed in Sf9 cells assessed as assessed as overall inhibition constant for ammonia dependent production of inorganic pyrophosphate by spectrophotometry analysis; how it was run: as §3
MOLT-4 [12] = assay: Cytotoxicity against human ASNase-resistant MOLT4 cells assessed as cell viability at 0.06 mM after 48 hrs by MTS assay in presence of ASNase; assay type: functional, cell-based; how it was run: as §1
MOLT-4 [13] = assay: Cytotoxicity against human ASNase-resistant MOLT4 cells assessed as cell viability at >500 uM after 48 hrs by MTS assay in absence of ASNase
MOLT-4 [14] = assay: Cytotoxicity against human ASNase-resistant MOLT4 cells assessed as cell viability after 48 hrs by MTS assay in absence of ASNase relative to sulfoximine 1

Ki [3] [nM] | Ki [4] [nM] | Ki [10] [nM] | Ki [11] [nM] | Structure (SMILES) | Activity (MOLT-4 [1]) | Activity (MOLT-4 [2]) | Activity (MOLT-4 [5]) | Activity (MOLT-4 [6]) | Activity (MOLT-4 [7]) | Activity (MOLT-4 [8]) | Activity (MOLT-4 [9]) | Activity (MOLT-4 [12]) | Activity (MOLT-4 [13]) | fold change (FC) (MOLT-4 [14])
490 | 450 | 8 | 33 | C[S+]([O-])(CCN)=NP(=O)(O)OC[C@H]1O[C@@H](n2cnc3c(N)ncnc32)[C@H](O)[C@@H]1O (mixture of isomers) | inactive | Active | Active | Active | Dose-dependent effect | Active | Active | inactive | Active | 7
4500 | 3040 | 840 | 310 | C[S+]([O-])(CCC(=O)O)=NP(=O)(O)OC[C@H]1O[C@@H](n2cnc3c(N)ncnc32)[C@H](O)[C@@H]1O (mixture of isomers) |  |  |  |  |  |  |  |  |  | 
1000 | 280 | 24 | 2.5 | C[S+]([O-])(C[C@H](N)C(=O)O)=NP(=O)(O)OC[C@H]1O[C@@H](n2cnc3c(N)ncnc32)[C@H](O)[C@@H]1O (mixture of isomers) |  |  |  |  |  |  |  |  |  | 
